Reference: paper PMC5693607 (Cell chemical biology, 2017)

Assays:
[1] = system: recombinant class I and II HDACs; test: Photolabeling of recombinant proteins, gel based visualization; format: binding
HDAC3 [2] = target: T1, HDAC3 (Homo sapiens, UniProt O15379); format: cell-based; conditions: MDA-MB-231 cells, inhibitor 2–12 hours; for photomate labeling (engagement) of HDAC3 after inhibitor treatment: then photomate 10 µM
Procedure, shortened: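 MDA-MB-231 cells were grown 2 days in complete medium, then treated with inhibitor. They were then either lysed directly for Western blot or photolabeled: 10 µM probe for 40 min at 37 °C, ± SAHA 200 µM competitor, then 366 nm irradiation at 4 °C. Lysate (35.2 µg) was clicked to an 800 nm IRDye azide and separated on gel. HDAC3 was co-stained by antibody and imaged at 700/800 nm.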

recombinant HDAC2 = recombinant HDAC2 (Homo sapiens, UniProt Q92769); test: Fluorogenic enzymatic assay, recombinant HDAC2; format: biochemical
Procedure, shortened: (§1)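 Deacetylase activity of recombinant human class I HDAC isoforms was measured with a fluorogenic assay following previously published procedures. Inhibition is reported as log IC50, as the average ± s.e. of n=3.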

TNBC cells = test: Efficacy in breast cancer cells; format: cell-based, Human; conditions: Figure S2B
HDAC3 [3] = target: T1, HDAC3; test: Fluorogenic enzymatic assay, recombinant HDAC3; format: biochemical
Procedure, shortened: as §1
Target sequence in this assay (O15379 whole entry): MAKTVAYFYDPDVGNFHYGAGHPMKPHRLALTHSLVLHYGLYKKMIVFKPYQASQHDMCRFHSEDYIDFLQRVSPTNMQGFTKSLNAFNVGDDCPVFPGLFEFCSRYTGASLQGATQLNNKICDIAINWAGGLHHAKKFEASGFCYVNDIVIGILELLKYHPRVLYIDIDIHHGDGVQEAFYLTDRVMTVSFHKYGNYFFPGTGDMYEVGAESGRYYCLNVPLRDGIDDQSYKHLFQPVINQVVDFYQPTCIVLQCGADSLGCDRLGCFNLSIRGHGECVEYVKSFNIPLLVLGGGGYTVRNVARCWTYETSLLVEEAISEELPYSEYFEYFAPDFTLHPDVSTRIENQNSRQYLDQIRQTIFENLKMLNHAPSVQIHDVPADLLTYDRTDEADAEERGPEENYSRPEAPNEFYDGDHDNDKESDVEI
Target sequence in this assay (Q9Y618 395-489 partner limits assumed): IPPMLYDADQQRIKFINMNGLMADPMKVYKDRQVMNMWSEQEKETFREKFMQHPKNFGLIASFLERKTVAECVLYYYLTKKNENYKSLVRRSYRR

class I and II HDACs [4] = target: T2, class I and II HDACs (Homo sapiens, UniProt O15379); format: cell-based; conditions: P<.0001
Procedure, shortened: (§2)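 Cells at 90% confluence were pretreated with SAHA (200 µM) or DMSO, then given photomate 10 µM for 40 min at 37 °C. They were cooled to 4 °C and irradiated at 366 nm (35 J/cm2). Lysate (1 mg) was clicked to azide-biotin (1.5× probe; TCEP, TBTA, CuSO4; 90 min rt), then enriched on streptavidin beads and in-gel digested. Proteins reduced ≥50% by SAHA were scored.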

class I and II HDACs [5] = format: cell-based, Human; conditions: seven breast cancer cell lines, photomate 10 µM
Procedure, shortened: as §2

class I and II HDACs [6] = target: T2, class I and II HDACs; test: In situ photolabeling of MCF-7 cells, enrichment, Western blot and MS/MS; format: cell-based; conditions: MCF-7 cells and other luminal cell types
Procedure, shortened: (§3)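 MCF-7 cells at 90% confluence were pretreated with SAHA (200 µM) or DMSO, then given 10 µM test compound for 40 min at 37 °C. Cells were cooled to 4 °C, irradiated at 366 nm (35 J/cm2) and lysed in HEPES pH 7.5 buffer. Lysate was click-conjugated to biotin azide (CuSO4/TBTA/TCEP, 90 min, rt), then streptavidin-enriched for Western blot or in-gel tryptic MS/MS. A hit was a protein reduced ≥50% by SAHA and absent in DMSO controls.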

class I and II HDACs [7] = test: as above; format: cell-based, Human; conditions: MCF-7 cells
Procedure, shortened: as §3

recombinant HDAC4 = recombinant HDAC4 (Homo sapiens, UniProt P56524); test: Fluorogenic enzymatic assay, recombinant HDAC4; format: biochemical
recombinant HDAC8 = target: T3, recombinant HDAC8 (Homo sapiens, UniProt Q9BY41); test: Fluorogenic enzymatic assay, recombinant HDAC8; format: biochemical
T3 sequence (Q9BY41 1-377): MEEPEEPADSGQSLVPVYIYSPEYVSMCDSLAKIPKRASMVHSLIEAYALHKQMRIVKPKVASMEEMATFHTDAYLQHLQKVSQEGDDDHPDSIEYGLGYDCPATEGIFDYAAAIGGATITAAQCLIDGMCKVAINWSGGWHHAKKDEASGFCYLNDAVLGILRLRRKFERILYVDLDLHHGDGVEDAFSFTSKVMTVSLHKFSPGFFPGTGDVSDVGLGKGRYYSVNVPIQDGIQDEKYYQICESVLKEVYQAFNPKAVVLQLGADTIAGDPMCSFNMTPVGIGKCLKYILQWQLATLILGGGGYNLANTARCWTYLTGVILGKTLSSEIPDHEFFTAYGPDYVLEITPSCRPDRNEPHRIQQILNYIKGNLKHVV
Procedure, shortened: as §1

recombinant HDAC1 = recombinant HDAC1 (Homo sapiens, UniProt Q13547); test: Fluorogenic enzymatic assay, recombinant HDAC1; format: biochemical
Procedure, shortened: as §1

HDAC3 [8] = target: T1, HDAC3; test: Treatment followed by in situ photolabeling and Western blot, MCF-7 cells; format: cell-based
Procedure, shortened: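 MCF-7 cells received TNF-α or vehicle, then photomate 10 µM (± SAHA 200 µM) for 40 min at 37 °C. They were irradiated at 366 nm (35 J/cm2) at 4 °C. Lysate (35.2 µg) was clicked to azide 800CW IRDye (90 min rt), gel-separated and fluorescence-imaged. HDAC3 and phospho-HDAC3 were detected by Western blot with IRDye secondaries.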
Target sequence in this assay (O15379 whole entry): as the sequence (O15379 whole entry) above
Target sequence in this assay (O75376 whole entry partner): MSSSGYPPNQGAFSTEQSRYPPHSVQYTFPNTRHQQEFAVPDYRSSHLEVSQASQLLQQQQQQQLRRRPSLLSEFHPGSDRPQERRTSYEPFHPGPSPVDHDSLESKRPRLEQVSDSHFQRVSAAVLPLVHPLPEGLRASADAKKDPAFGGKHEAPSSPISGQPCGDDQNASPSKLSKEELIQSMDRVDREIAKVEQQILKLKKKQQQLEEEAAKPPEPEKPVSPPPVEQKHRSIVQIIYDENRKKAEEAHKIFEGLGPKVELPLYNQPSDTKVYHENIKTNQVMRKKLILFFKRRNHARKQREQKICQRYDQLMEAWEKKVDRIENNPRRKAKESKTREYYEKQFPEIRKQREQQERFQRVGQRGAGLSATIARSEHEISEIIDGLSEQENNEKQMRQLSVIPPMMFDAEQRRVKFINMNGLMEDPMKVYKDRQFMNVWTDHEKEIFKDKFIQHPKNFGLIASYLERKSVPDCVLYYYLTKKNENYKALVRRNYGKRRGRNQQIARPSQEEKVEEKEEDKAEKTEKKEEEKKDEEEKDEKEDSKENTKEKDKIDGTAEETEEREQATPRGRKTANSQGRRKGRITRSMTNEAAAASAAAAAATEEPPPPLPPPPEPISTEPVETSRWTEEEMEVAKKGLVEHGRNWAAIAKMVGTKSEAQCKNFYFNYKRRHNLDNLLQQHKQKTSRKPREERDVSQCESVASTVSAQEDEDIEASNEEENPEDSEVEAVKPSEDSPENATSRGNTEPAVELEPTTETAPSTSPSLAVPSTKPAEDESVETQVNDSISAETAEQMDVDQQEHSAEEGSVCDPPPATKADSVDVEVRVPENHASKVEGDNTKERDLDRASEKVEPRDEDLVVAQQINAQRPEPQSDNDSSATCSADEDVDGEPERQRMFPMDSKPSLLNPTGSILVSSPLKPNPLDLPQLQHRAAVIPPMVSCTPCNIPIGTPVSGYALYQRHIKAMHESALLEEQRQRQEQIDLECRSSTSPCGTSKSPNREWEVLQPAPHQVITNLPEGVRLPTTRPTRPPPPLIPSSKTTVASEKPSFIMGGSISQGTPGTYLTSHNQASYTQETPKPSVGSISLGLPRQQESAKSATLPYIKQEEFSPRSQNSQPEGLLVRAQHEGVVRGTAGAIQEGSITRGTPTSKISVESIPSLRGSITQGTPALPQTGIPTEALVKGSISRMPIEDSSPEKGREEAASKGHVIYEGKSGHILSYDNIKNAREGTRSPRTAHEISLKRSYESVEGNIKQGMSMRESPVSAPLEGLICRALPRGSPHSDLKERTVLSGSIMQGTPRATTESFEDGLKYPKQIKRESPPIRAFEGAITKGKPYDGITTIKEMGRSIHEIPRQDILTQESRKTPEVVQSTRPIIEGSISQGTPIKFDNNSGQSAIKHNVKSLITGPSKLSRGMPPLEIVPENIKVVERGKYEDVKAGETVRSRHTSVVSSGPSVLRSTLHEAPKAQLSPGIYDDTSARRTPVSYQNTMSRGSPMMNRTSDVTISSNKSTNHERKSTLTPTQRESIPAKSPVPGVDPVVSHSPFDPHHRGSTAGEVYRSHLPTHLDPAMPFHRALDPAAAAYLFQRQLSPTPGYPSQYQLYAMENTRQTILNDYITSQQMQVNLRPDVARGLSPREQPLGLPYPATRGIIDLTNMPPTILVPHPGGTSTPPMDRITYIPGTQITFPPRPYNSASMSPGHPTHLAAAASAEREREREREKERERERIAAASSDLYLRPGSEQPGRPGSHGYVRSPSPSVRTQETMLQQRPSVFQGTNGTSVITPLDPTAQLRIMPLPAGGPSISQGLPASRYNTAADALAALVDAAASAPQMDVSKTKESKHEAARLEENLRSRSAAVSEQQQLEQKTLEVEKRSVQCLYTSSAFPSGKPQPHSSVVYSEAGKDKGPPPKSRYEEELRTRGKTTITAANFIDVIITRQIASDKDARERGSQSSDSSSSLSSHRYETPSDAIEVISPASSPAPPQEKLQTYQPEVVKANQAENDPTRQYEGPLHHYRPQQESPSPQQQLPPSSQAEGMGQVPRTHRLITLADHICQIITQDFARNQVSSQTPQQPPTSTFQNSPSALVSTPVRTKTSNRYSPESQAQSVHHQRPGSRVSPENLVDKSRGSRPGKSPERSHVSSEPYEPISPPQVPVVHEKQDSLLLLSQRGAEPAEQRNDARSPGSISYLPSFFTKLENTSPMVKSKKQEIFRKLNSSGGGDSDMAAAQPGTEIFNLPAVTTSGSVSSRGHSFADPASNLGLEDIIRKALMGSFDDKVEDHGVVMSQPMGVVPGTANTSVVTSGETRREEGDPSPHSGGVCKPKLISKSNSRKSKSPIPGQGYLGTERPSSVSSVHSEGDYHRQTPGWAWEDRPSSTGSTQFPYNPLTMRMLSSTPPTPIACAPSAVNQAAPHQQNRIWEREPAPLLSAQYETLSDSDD
Target sequence in this assay (O60907 whole entry partner): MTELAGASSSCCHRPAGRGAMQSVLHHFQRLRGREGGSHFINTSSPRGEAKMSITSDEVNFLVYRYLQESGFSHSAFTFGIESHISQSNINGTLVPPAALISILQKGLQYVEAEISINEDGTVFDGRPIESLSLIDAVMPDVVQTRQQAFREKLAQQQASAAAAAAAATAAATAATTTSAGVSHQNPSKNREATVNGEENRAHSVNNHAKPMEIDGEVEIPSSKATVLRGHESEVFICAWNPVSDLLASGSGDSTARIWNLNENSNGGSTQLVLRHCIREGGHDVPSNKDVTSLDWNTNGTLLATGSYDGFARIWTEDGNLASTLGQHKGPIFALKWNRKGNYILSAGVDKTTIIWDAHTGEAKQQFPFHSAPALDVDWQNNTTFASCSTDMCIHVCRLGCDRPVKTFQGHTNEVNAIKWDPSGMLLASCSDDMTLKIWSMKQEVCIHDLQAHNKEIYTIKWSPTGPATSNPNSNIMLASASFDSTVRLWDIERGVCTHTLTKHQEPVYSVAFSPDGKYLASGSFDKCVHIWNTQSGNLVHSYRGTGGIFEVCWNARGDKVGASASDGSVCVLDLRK
Target sequence in this assay (Q13227 whole entry partner): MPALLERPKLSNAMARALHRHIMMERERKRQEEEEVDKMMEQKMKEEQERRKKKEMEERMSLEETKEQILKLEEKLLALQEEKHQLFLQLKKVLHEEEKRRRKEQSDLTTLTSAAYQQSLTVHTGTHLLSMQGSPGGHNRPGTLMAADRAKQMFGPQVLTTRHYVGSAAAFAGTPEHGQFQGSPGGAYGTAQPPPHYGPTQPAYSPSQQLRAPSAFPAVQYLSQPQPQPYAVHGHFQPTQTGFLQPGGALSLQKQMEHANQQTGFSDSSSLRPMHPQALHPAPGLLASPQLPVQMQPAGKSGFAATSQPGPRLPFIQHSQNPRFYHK

[9] = MCF-7 cells stimulated with TNF-α, compared to TNF-α alone

T2 sequence (O15379 whole entry): as the sequence (O15379 whole entry) above
Sequence of recombinant HDAC1 (Q13547 whole entry): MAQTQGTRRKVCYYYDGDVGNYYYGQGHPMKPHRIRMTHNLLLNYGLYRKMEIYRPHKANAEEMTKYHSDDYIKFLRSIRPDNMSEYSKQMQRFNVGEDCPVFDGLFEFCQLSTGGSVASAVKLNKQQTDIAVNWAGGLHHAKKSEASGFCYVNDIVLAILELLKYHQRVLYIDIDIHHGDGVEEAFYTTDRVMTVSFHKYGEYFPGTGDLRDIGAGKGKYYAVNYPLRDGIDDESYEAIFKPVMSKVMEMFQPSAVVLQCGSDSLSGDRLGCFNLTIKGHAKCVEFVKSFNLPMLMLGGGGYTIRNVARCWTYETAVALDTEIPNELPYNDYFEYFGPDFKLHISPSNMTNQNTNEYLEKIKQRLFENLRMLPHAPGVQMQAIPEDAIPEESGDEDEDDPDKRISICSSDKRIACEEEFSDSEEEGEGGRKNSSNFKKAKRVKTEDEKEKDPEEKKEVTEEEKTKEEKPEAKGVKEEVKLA
Sequence of recombinant HDAC2 (Q92769 whole entry, canonical isoform): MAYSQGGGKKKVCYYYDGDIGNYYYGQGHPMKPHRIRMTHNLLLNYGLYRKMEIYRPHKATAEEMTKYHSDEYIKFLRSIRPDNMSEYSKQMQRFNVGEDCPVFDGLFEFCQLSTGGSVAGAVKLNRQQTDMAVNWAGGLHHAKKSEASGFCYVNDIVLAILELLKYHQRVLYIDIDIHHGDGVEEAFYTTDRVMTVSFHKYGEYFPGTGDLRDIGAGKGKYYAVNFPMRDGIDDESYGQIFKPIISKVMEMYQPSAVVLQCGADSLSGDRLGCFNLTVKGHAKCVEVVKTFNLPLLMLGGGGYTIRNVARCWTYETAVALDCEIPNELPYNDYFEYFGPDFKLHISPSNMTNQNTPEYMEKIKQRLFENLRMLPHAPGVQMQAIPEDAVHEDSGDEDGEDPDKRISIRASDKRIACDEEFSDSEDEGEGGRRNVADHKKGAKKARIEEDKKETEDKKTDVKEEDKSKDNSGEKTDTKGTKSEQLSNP

Compound	HDAC3 phosphorylation after inhibitor treatment (HDAC3 [2])	photomate labeling (engagement) of HDAC3 after inhibitor treatment (HDAC3 [2])	photomate labeling of HDAC3 after treatment (HDAC3 [8]; MCF-7 cells)	also measured
O=C(CCCCCCC(=O)Nc1ccccc1)NO [SAHA, suberoyl anilide hydroxamic acid]	–	–	–	photomate labeling of HDAC isoforms upon co-incubation with competitor ([1]; SAHA 200 µM, photomate 10 µM): Labeling of all HDAC isoforms was lost
O=c1cc(N2CCOCC2)oc2c(-c3ccccc3)cccc12 [LY294002]	Neither of the compounds induced any change	Neither of the compounds induced any change	–	–
C#CCN(CCCCCC(=O)NO)Cc1c(F)c(F)c(N=[N+]=[N-])c(F)c1F [photomate, 6-((4-Azido-2,3,5,6-tetrafluorobenzyl)(prop-2-yn-1-yl)amino)-N-hydroxyhexanamide]	–	–	–	IC50 (recombinant HDAC2): 0.132 µM; efficacy in TNBC cells (TNBC cells): increased efficacy in TNBC cells; relative potency or affinity based on inhibition or labeling (isoform selectivity) ([1]; recombinant HDAC1, 2, 3, 8 and 4): nonselective for HDAC1, 2 and 3 but shows decreased potency and affinity with respect to HDAC8 and the class II HDAC4; IC50 (HDAC3 [3]): 0.109 µM; HDAC3 enriched from TNBC cell lines in comparison to luminal subtypes (class I and II HDACs [4]): increased amounts of HDAC3 were enriched from TNBC cell lines; HDAC isoforms enriched across cell lines (class I and II HDACs [5]): ubiquitously targeted and enriched HDAC1, 2 and 9 from every cell line; engagement of HDAC3 in cells (class I and II HDACs [6]): could not be detected; HDAC targets identified by MS/MS and Western blot (class I and II HDACs [7]): HDAC1 and 2 were the only HDAC targets; IC50 (recombinant HDAC4): 20.1 µM; IC50 (recombinant HDAC8): 2.27 µM; IC50 (recombinant HDAC1): 0.417 µM
Oc1ccc(-c2nc(-c3ccncc3)c(-c3ccc(F)cc3)[nH]2)cc1 [SB202190]	–	increased labeling	–	–
Oc1c2ccccc2c2c3c(cccc13)N=N2 [SP600125]	complete loss of HDAC3 phosphorylation	abolished the labeling of HDAC3	–	–
O=C(c1ccc(Nc2nccc(-c3cc4ccccc4s3)n2)cc1)N1CCC(N2CCCC2)CC1 [IKK-16]	–	no change	–	–
IGF-1: MAPK stimulating growth factor	–	–	had no effect	–
Brc1c(Br)c(Br)c2n[nH]nc2c1Br [TBB]	Neither of the compounds induced any change	Neither of the compounds induced any change	–	–
CCOc1nc(NC(=O)Cc2cc(OC)ccc2OC)cc(N)c1C#N [TCS 6o]	decreased	decreased	–	HDAC3 phosphorylation, JNK inhibitor pretreatment then TNF-α (HDAC3 [8]; [9]): decrease in HDAC3 labeling and phosphorylation; photomate labeling of HDAC3, JNK inhibitor pretreatment then TNF-α (HDAC3 [8]; [9]): decrease in HDAC3 labeling and phosphorylation
TNF-α	–	–	induces specific labeling of HDAC3	–
EGF: MAPK stimulating growth factor	–	–	had no effect	–
CC/C(=C(\c1ccccc1)c1ccc(OCCN(C)C)cc1)c1ccccc1 [tamoxifen]	–	–	no increase	HDAC3 phosphorylation after treatment (HDAC3 [8]; MCF-7 cells): no increase
COc1ccc(CNC(=O)Nc2ncc([N+](=O)[O-])s2)cc1 [AR-A014418]	did not affect	did not affect	–	–
